From ChEMBL document CHEMBL1158347, “Substituted quinazolines, part 3. Synthesis, in vitro antitumor activity and molecular modeling study of certain 2-thieno-4(3H)-quinazolinone analogs” (2009)

What was measured:
Type in all cases: functional
[1] = Growth inhibition of human leukemia cells after 48 hrs; details: Leukemia cell
Outline: (§1)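 NCI in vitro disease-oriented human tumor cell line screen. Compounds passing a one-dose primary assay (MCF-7, NCI-H460, SF-268; pass = growth of any line reduced to 32% or less) were tested on the 60-line panel over a 5-log dose range. Compounds were dissolved in DMSO, with under 1% DMSO in final dilutions, and tested in duplicate at 6×10^4 cells/ml. Cells were incubated at 37 °C in 5% CO2 for 48 h, then diluted 10-fold in saline and counted with a Coulter counter, with counts corrected for dilution. Controls held PBS/DMSO at identical dilutions. GI50 was reported per line and as subpanel/full-panel mean-graph midpoint.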

NSCLC = assay: Growth inhibition of human NSCLC cells after 48 hrs; outline: as §1
[2] = Growth inhibition of human Colon cancer cells after 48 hrs; details: Cancer cell lines; outline: as §1
[3] = Growth inhibition of human CNS cancer cells after 48 hrs; details: Cancer cell lines; outline: as §1
[4] = Growth inhibition of human melanoma cells after 48 hrs; details: Melanoma cell; outline: as §1
[5] = Growth inhibition of human ovarian cancer cells after 48 hrs; details: Cancer cell lines; outline: as §1
[6] = Growth inhibition of human renal cancer cells after 48 hrs; details: Cancer cell lines; outline: as §1
[7] = Growth inhibition of human prostate cancer cells after 48 hrs; details: Cancer cell lines; outline: as §1
[8] = Growth inhibition of human breast cancer cells after 48 hrs; details: Cancer cell lines; outline: as §1
CCRF-CEM = assay: Growth inhibition of human CCRF-CEM cells after 48 hrs; details: for CC50: read-out: LC50 (the source's name); outline: as §1
HL-60(TB) = assay: Growth inhibition of human HL-60(TB) cells after 48 hrs; details: HL-60, 48 h; for CC50: read-out: LC50 (the source's name)
Outline: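 NCI 60-cell-line screen over a 5-log dose range. Compounds were dissolved in DMSO, final DMSO under 1%. Duplicate wells were seeded at 6×10^4 cells/ml, with PBS/DMSO vehicle controls at identical dilutions. Cells were incubated 48 h at 37 °C in humidified 5% CO2, diluted 10-fold in saline, and counted by Coulter counter with dilution correction. GI50 read-out.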

K562 = assay: Growth inhibition of human K562 cells after 48 hrs; details: K562, 48 h; outline: as §1
RPMI-8226 = assay: Growth inhibition of human RPMI8226 cells after 48 hrs; details: RPMI-8226, 48 h; for CC50: read-out: LC50 (the source's name); outline: as §1
SK-MEL-2 = assay: Growth inhibition of human SK-MEL-2 cells after 48 hrs; details: SK-MEL-2, 48 h; outline: as §1
UACC-257 = assay: Growth inhibition of human UACC257 cells after 48 hrs; details: UACC-257, 48 h; outline: as §1
MCF7 = assay: Growth inhibition of human MCF7 cells after 48 hrs; details: MCF7, 48 h; for CC50: read-out: LC50 (the source's name); outline: as §1
T47D = assay: Growth inhibition of human T47D cells after 48 hrs; outline: as §1

CCCCNC(=O)c1cc(I)ccc1NC(=O)c1cccs1
GI50 [1]: 83.8 µM | TGI [1]: > 100 µM | GI50 (NSCLC): 96 µM | TGI (NSCLC): > 100 µM | GI50 [2]: > 100 µM | TGI [2]: > 100 µM | GI50 [3]: > 100 µM | TGI [3]: > 100 µM | GI50 [4]: > 100 µM | TGI [4]: > 100 µM | GI50 [5]: > 100 µM | TGI [5]: > 100 µM | GI50 [6]: > 100 µM | TGI [6]: > 100 µM | GI50 [7]: > 100 µM | TGI [7]: > 100 µM | GI50 [8]: > 100 µM | TGI [8]: > 100 µM

O=c1c2cc(I)ccc2nc(-c2cccs2)n1/N=C/c1ccccc1
GI50 [1]: 63.4 µM | TGI [1]: > 100 µM | GI50 (NSCLC): > 100 µM | TGI (NSCLC): > 100 µM | GI50 [2]: > 100 µM | TGI [2]: > 100 µM | GI50 [3]: > 100 µM | TGI [3]: > 100 µM | GI50 [4]: 90.3 µM | TGI [4]: > 100 µM | GI50 [5]: > 100 µM | TGI [5]: > 100 µM | GI50 [6]: > 100 µM | TGI [6]: > 100 µM | GI50 [7]: > 100 µM | TGI [7]: > 100 µM | GI50 [8]: > 100 µM | TGI [8]: > 100 µM

O=c1c2cc(I)ccc2nc(-c2cccs2)n1-c1ccc(S(=O)(=O)Nc2nccs2)cc1
GI50 [1]: 54 µM | TGI [1]: > 100 µM | GI50 (NSCLC): 38.7 µM | TGI (NSCLC): 89.5 µM | GI50 [2]: 44.7 µM | TGI [2]: 94.6 µM | GI50 [3]: 41.4 µM | TGI [3]: 87.7 µM | GI50 [4]: 45.2 µM | TGI [4]: 84.8 µM | GI50 [5]: 46.5 µM | TGI [5]: > 100 µM | GI50 [6]: 34.2 µM | TGI [6]: 84.3 µM | GI50 [7]: 32.9 µM | TGI [7]: > 100 µM | GI50 [8]: 34.8 µM | TGI [8]: 88.3 µM

O=c1[nH]cc(F)c(=O)[nH]1 [FLUOROURACIL]
GI50 [1]: 15.1 µM | TGI [1]: > 100 µM | GI50 (NSCLC): > 100 µM | TGI (NSCLC): > 100 µM | GI50 [2]: 8.37 µM | TGI [2]: > 100 µM | GI50 [3]: 72.1 µM | TGI [3]: > 100 µM | TGI [4]: > 100 µM | TGI [5]: > 100 µM | TGI [6]: > 100 µM | TGI [7]: > 100 µM | TGI [8]: > 100 µM

NS(=O)(=O)c1ccc(-n2c(-c3cccs3)nc3ccc(I)cc3c2=O)cc1
GI50 (CCRF-CEM): 41 µM | TGI (CCRF-CEM): > 100 µM | CC50 (CCRF-CEM): > 100 µM | GI50 (HL-60(TB)): 20 µM | TGI (HL-60(TB)): 64 µM | CC50 (HL-60(TB)): > 100 µM | GI50 (K562): 37 µM | LC50 (concentration killing 50% of cells) (K562): > 100 µM | TGI (K562): > 100 µM | GI50 (RPMI-8226): 25 µM | TGI (RPMI-8226): 62 µM | CC50 (RPMI-8226): > 100 µM | GI50 (SK-MEL-2): 22 µM | LC50 (SK-MEL-2): > 100 µM | TGI (SK-MEL-2): 48 µM | GI50 (UACC-257): 0.05 µM | LC50 (UACC-257): > 100 µM | TGI (UACC-257): 19 µM | GI50 (MCF7): 23 µM | TGI (MCF7): 65 µM | CC50 (MCF7): > 100 µM | GI50 (T47D): 19 µM | LC50 (T47D): 99 µM | TGI (T47D): 44 µM | GI50 [1]: 35.3 µM | TGI [1]: 87.7 µM | GI50 (NSCLC): 24 µM | TGI (NSCLC): 61.3 µM | GI50 [2]: 24.8 µM | LC50 [2]: 87.1 µM | TGI [2]: 59.3 µM | GI50 [3]: 30.3 µM | TGI [3]: 73.8 µM | GI50 [4]: 17.6 µM | TGI [4]: 43 µM | GI50 [5]: 23.5 µM | TGI [5]: 65.1 µM | GI50 [6]: 24.7 µM | TGI [6]: 64.1 µM | CC50 ([6]; read-out: LC50 (the source's name)): 94.1 µM | GI50 [7]: 22.7 µM | TGI [7]: 58.9 µM | GI50 [8]: 23.3 µM | TGI [8]: 62.5 µM

CC(=O)CC(=O)Nn1c(-c2cccs2)nc2ccc(I)cc2c1=O
GI50 [1]: 38.5 µM | TGI [1]: > 100 µM | GI50 (NSCLC): 27.5 µM | TGI (NSCLC): 86.4 µM | GI50 [2]: 28.1 µM | TGI [2]: 90.9 µM | GI50 [3]: 27.9 µM | TGI [3]: 89.1 µM | GI50 [4]: 37.7 µM | TGI [4]: 85.3 µM | GI50 [5]: 40.9 µM | TGI [5]: 93.6 µM | GI50 [6]: 28.9 µM | TGI [6]: 85.1 µM | GI50 [7]: 20.6 µM | TGI [7]: > 100 µM | GI50 [8]: 24.9 µM | TGI [8]: 82.1 µM

CCSc1nc(-c2cccs2)nc2ccc(I)cc12
TGI [1]: > 100 µM | GI50 (NSCLC): 84.2 µM | TGI (NSCLC): > 100 µM | GI50 [2]: 94.6 µM | TGI [2]: > 100 µM | GI50 [3]: > 100 µM | TGI [3]: > 100 µM | GI50 [4]: > 100 µM | TGI [4]: > 100 µM | GI50 [5]: 85.2 µM | TGI [5]: > 100 µM | GI50 [6]: > 100 µM | TGI [6]: > 100 µM | GI50 [7]: > 100 µM | TGI [7]: > 100 µM | GI50 [8]: 71.4 µM | TGI [8]: > 100 µM

O=c1c2cc(I)ccc2nc(-c2cccs2)n1O
GI50 [1]: 34.3 µM | TGI [1]: > 100 µM | GI50 (NSCLC): 33.2 µM | TGI (NSCLC): 91.2 µM | GI50 [2]: 45.8 µM | TGI [2]: > 100 µM | GI50 [3]: 33.2 µM | TGI [3]: 94.4 µM | GI50 [4]: 57.3 µM | TGI [4]: 97.1 µM | GI50 [5]: 32.1 µM | TGI [5]: 87.9 µM | GI50 [6]: 49.8 µM | TGI [6]: > 100 µM | GI50 [7]: 39.9 µM | TGI [7]: 98.4 µM | GI50 [8]: 39.4 µM | TGI [8]: > 100 µM

NNC(=O)COc1nc(-c2cccs2)nc2ccc(I)cc12
GI50 (CCRF-CEM): 20 µM | TGI (CCRF-CEM): 88 µM | CC50 (CCRF-CEM): > 100 µM | GI50 (HL-60(TB)): 38 µM | TGI (HL-60(TB)): > 100 µM | CC50 (HL-60(TB)): > 100 µM | GI50 (K562): 37 µM | LC50 (concentration killing 50% of cells) (K562): > 100 µM | TGI (K562): > 100 µM | GI50 (RPMI-8226): 16 µM | TGI (RPMI-8226): 39 µM | CC50 (RPMI-8226): 97 µM | GI50 (SK-MEL-2): 25 µM | LC50 (SK-MEL-2): > 100 µM | TGI (SK-MEL-2): 71 µM | GI50 (UACC-257): < 0.01 µM | LC50 (UACC-257): > 100 µM | TGI (UACC-257): > 100 µM | GI50 (MCF7): 16 µM | TGI (MCF7): 89 µM | CC50 (MCF7): > 100 µM | GI50 (T47D): 2 µM | LC50 (T47D): > 100 µM | TGI (T47D): 22 µM | GI50 [1]: 25.4 µM | TGI [1]: 80.5 µM | GI50 (NSCLC): 19.4 µM | TGI (NSCLC): 59.6 µM | GI50 [2]: 24.3 µM | TGI [2]: 66.9 µM | GI50 [3]: 20.7 µM | TGI [3]: 62.1 µM | GI50 [4]: 19.4 µM | TGI [4]: 51.1 µM | GI50 [5]: 22.3 µM | TGI [5]: 72.5 µM | GI50 [6]: 23.1 µM | TGI [6]: 71.1 µM | GI50 [7]: 23.5 µM | TGI [7]: 75.3 µM | GI50 [8]: 18.7 µM | TGI [8]: 64.7 µM
